Calls of active or inactive are those of the source. No cut-off for these calls is given here.
Legend:
[1] = biological target: T1, 5-hydroxytryptamine receptor 2A (Homo sapiens, UniProt P28223); test: Inhibition of [3H]Ketanserin binding to 5-HT2A receptor (unknown origin) expressed in HEK293 cells at 10 uM by liquid scintillation counter relative to control; type: cell-based
Outline: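 Membranes of HEK293T stably transfected with 5-HT2A, […], incubated in duplicate 15 min at 37 °C with [3H]ketanserin in 50 mM Tris, 4 mM MgCl2, pH 7.4. […] GF/B filtration, cold wash, scintillation counting.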

D(2) dopamine receptor [2] = biological target: T2, D(2) dopamine receptor (Homo sapiens, UniProt P14416); details: HEK293, at 10 µM
D(1A) dopamine receptor [3] = biological target: T3, D(1A) dopamine receptor (Homo sapiens, UniProt P21728); test: Inhibition of [3H]SCH23390 binding to dopamine D1 receptor (unknown origin) expressed in human HEK293 cells at 10 uM by liquid scintillation counter relative to control; type: cell-based
Outline: (§1)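 Stably transfected HEK293T D1 membranes, […], duplicate incubation 50 min at 30 °C with [3H]SCH23390 in 50 mM Tris, 4 mM MgCl2, pH 7.4. Nonspecific binding with 10 μM SCH23390. GF/B filtration, scintillation counting.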

[4] = biological target: T4, 5-hydroxytryptamine receptor 1A (Homo sapiens) (UniProt P08908); test: Inhibition of [3H]8-OH-DPAT binding to 5-HT1A receptor (unknown origin) expressed in HEK293 cells at 10 uM by liquid scintillation counter relative to control; type: cell-based
T4 sequence (whole entry): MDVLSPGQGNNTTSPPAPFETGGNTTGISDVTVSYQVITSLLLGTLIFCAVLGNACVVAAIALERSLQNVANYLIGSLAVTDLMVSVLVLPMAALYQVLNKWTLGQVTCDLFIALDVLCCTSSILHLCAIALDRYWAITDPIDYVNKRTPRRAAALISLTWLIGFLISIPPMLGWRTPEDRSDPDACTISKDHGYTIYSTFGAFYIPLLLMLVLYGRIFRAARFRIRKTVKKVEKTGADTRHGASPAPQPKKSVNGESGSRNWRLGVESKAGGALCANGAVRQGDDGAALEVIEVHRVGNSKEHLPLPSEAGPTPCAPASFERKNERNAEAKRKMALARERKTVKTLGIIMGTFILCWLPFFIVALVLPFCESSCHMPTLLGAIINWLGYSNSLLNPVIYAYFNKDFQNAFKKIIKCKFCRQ
Outline: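 Membranes of HEK293T stably transfected with 5-HT1A, […], incubated in duplicate 50 min at 30 °C with [3H]8-OH-DPAT in 50 mM Tris, 4 mM MgCl2, pH 7.4. Nonspecific binding with 10 μM WAY100635. Filtration on GF/B, cold Tris/EDTA wash, scintillation counting.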

D(1A) dopamine receptor [5] = biological target: T3, D(1A) dopamine receptor; test: Displacement of [3H]SCH23390 from dopamine D1 receptor (unknown origin) expressed in human HEK293 cells by liquid scintillation counter; type: cell-based; outline: as §1
Rattus norvegicus = test: Antipsychotic activity in Sprague-Dawley rat schizophrenia model assessed as inhibition of PCP-induced prepulse inhibition at 0.5 mg/kg, ip administered 10 mins prior testing monitored for 5 mins; type: functional, organism-based; design: dose 0.5 mg/kg
Outline: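 Male Sprague–Dawley rats (230–280 g) received ip saline or drug 10 min before PCP (5 mg/kg, ip). Acoustic startle PPI was tested 5 min after PCP, after 3-min acclimation: 40 ms, 120 dB white-noise pulse-alone and prepulse+pulse trials, 15–25 s intertrial interval, 74 dB background, about 20 min session. %PPI = [1 − (prepulse+pulse startle)/(pulse-alone startle)] × 100.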

[6] = biological target: T5, 5-hydroxytryptamine receptor 1A (Homo sapiens, UniProt P08908); test: Displacement of [3H]8-OH-DPAT from 5-HT1A receptor (unknown origin) expressed in HEK293 cells by liquid scintillation counter; type: cell-based
T5 sequence (P08908 whole entry): T4 sequence (whole entry)

[7] = biological target: T1, 5-hydroxytryptamine receptor 2A; test: Displacement of [3H]Ketanserin from 5-HT2A receptor (unknown origin) expressed in HEK293 cells by liquid scintillation counter; type: cell-based
D(2) dopamine receptor [8] = biological target: T2, D(2) dopamine receptor; test: Displacement of [3H]spiperone from dopamine D2 receptor (unknown origin) expressed in human HEK293 cells by liquid scintillation counter; type: cell-based

T1 sequence (P28223 whole entry): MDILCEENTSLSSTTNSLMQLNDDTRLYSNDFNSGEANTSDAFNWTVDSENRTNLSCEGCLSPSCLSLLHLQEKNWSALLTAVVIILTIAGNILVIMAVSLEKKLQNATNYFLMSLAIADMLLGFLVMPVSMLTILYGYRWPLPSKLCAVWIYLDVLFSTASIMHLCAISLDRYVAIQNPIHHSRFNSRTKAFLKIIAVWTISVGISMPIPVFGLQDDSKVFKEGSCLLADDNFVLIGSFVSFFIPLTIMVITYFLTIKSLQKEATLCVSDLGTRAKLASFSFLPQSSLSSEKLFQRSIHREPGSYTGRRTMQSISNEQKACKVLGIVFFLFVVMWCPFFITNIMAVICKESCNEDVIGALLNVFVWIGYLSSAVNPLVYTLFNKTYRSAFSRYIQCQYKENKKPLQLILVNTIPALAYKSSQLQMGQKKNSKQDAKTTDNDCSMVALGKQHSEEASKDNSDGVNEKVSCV
T3 sequence (P21728 whole entry): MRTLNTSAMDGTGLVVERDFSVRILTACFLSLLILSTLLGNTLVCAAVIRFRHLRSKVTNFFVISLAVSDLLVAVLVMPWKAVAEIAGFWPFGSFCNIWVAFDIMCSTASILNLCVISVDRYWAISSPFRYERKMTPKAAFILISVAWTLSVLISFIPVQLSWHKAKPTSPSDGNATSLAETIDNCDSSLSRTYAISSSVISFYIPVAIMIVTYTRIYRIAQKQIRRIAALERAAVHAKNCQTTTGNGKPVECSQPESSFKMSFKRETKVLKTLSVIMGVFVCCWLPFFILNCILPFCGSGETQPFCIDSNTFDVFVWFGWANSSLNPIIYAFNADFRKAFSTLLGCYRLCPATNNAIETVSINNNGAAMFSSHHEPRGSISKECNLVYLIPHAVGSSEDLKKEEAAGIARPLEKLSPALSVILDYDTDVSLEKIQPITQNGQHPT
T2 sequence (P14416 whole entry): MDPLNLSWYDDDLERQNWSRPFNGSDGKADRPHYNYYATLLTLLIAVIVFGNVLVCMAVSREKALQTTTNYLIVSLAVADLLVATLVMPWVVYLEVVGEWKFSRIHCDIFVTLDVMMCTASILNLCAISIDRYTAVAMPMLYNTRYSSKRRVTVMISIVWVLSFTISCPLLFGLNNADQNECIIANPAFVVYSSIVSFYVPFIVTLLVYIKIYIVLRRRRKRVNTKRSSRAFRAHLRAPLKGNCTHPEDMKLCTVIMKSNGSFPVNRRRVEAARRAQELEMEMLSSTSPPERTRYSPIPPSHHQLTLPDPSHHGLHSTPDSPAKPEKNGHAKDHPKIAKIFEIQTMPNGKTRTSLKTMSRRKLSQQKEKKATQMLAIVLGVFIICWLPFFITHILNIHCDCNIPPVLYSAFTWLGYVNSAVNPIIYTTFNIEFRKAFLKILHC

SMILES	inhibition [1] [%]	inhibition (D(2) dopamine receptor [2]) [%]	inhibition (D(1A) dopamine receptor [3]) [%]	inhibition [4] [%]	Ki (D(1A) dopamine receptor [5]) [nM]	inhibition (Rattus norvegicus)	Ki [6] [nM]	Ki [7] [nM]	Ki (D(2) dopamine receptor [8]) [nM]
COc1cc2c(cc1O)CCN1Cc3c(ccc(OC)c3OC)C[C@H]21	40.4	71.5	88.8	55.4	1190	–	–	–	–
COc1cc2c(cc1OC)[C@H]1Cc3ccc(OC)c(OC)c3CN1CC2	29.7	20.5	39.8	30.4	–	–	–	–	–
Cc1nc2n(c(=O)c1CCN1CCC(c3noc4cc(F)ccc34)CC1)CCCC2	–	–	–	–	–	Active	–	–	–
COc1cc2c(cc1O)[C@H]1Cc3ccc(O)c(OC)c3CN1CC2	16.4	53.7	94.4	53.6	135	–	–	–	–
COc1cc2c(cc1O)[C@@H]1Cc3c(CO)c(OC)cc(OC)c3CN1CC2	–	94.8	104	–	–	–	> 5000	–	–
COc1cc2c(cc1O)CCN1Cc3c(ccc(O)c3OC)C[C@H]21	13.9	27.7	67.1	13.2	–	–	–	–	–
COc1cc2c(cc1OC)[C@H]1Cc3ccc(O)c(OC)c3CN1CC2	27.9	3.4	54.4	65.5	–	–	–	–	–
COc1c(O)ccc2c1CN1CCc3cc4c(cc3[C@@H]1C2)OCC4	91.7	63.9	99.3	79.5	7.5	–	> 5000	480	–
COc1cc2c(cc1O)[C@H]1Cc3ccc(OC)c(O)c3CN1CC2	26.3	31.8	84.5	2	529	–	–	–	–
COc1ccc2c(c1)C[C@H]1c3cc(O)c(OC)cc3CCN1C2	–	90	97.5	–	–	–	–	–	–
COc1cc2c(cc1O)CCN1Cc3c(ccc(OC)c3OC)C[C@@H]21	38	63.2	84.1	50.5	310	–	–	–	–
COc1ccc2c(c1O)CN1CCc3cc4c(cc3[C@@H]1C2)OCO4	49.1	78	98.7	82.8	60	–	> 5000	–	> 5000
O=C(CCCN1CCC2(CC1)C(=O)NCN2c1ccccc1)c1ccc(F)cc1	100	100	–	–	–	–	–	–	–
COc1c(O)ccc2c1CN1CCc3cc4c(cc3[C@@H]1C2)OCCO4	97.3	73.1	22.6	90.8	–	–	208	363	–
COc1cc2c(cc1OC)[C@H]1Cc3ccc(OC)c(O)c3CN1CC2	19.3	1.5	35.9	6.2	–	–	–	–	–
COc1cc2c(cc1O)[C@@H]1Cc3ccc(OC)c(OC)c3CN1CC2	40.5	–	99.2	71.1	[…]	–	–	–	–
COc1ccc2c(c1O)CN1CCc3cc4c(cc3[C@H]1C2)OCO4	10.9	20.4	78.9	25.5	> 5000	–	–	–	–

SMILES	inhibition [1] [%]	inhibition (D(2) dopamine receptor [2]) [%]	inhibition (D(1A) dopamine receptor [3]) [%]	inhibition [4] [%]	Ki (D(1A) dopamine receptor [5]) [nM]	inhibition (Rattus norvegicus)	Ki [6] [nM]	Ki [7] [nM]	Ki (D(2) dopamine receptor [8]) [nM]
COc1cc2c(cc1O)[C@@H]1Cc3ccc(OC)c(O)c3CN1CC2 [SCOULERINE]	20.9	93.4	99.1	14.2	22	–	–	–	214
COc1cc2c(cc1O)[C@H]1Cc3ccc(OC)c(OC)c3CN1CC2	40.6	–	99.5	64.2	[…]	–	–	–	–
CN1CCc2cc(Cl)c(O)cc2C(c2ccccc2)C1 (stereo not given)	–	–	100	–	–	–	–	–	–
COc1c(O)ccc2c1CN1CCc3cc4c(cc3[C@H]1C2)OCO4	25.3	40.5	95.8	63.6	565	–	–	–	–
COc1cc2c(cc1O)CCN1Cc3c(ccc(OC)c3O)C[C@@H]21	59.1	79.8	95.2	60.5	530	–	–	–	> 5000
COc1ccc2c(c1OC)CN1CCc3cc4c(cc3[C@H]1C2)OCO4	18.3	26.6	75.5	34.5	> 5000	–	–	–	–
NCCc1c[nH]c2ccc(O)cc12	–	–	–	100	–	–	–	–	–
COc1cc2c(cc1OC)[C@@H]1Cc3ccc(OC)c(O)c3CN1CC2 [TETRAHYDROPALMATRUBINE]	20	22.7	87.7	30.5	443	–	–	–	–
COc1cc2c(cc1O)CCN1Cc3c(ccc(OC)c3O)C[C@H]21	36	8.16	49.4	31.5	–	–	–	–	–
COc1ccc2c(c1OC)CN1CCc3cc4c(cc3[C@@H]1C2)OCO4 [CANADINE]	46.6	88.7	98.3	84.4	66	–	> 5000	–	119
COc1cc2c(cc1O)CCN1Cc3c(ccc(O)c3OC)C[C@@H]21	84	94.2	98.3	76.7	200	–	> 5000	> 5000	113
COc1cc2c(cc1O)[C@@H]1Cc3cc4c(cc3CN1CC2)OCO4	49.9	100	99.6	61	4.2	–	–	–	–
COc1cc2c(cc1O)[C@@H]1Cc3cc(C)cc(C)c3CN1CC2	–	90.1	99	–	–	–	–	–	–
COc1cc2c(cc1OC)[C@@H]1Cc3ccc(OC)c(OC)c3CN1CC2 [TETRAHYDROPALMATINE]	33	85.4	96.9	84.9	231	–	> 5000	–	> 5000
COc1cc2c(cc1O)[C@@H]1Cc3ccc(O)c(OC)c3CN1CC2 [STEPHOLIDINE]	–	97.5	99.8	–	3.4	–	> 5000	–	11
COc1cc2c(c(OC)c1)CN1CCc3cc(OC)c(O)cc3[C@@H]1C2	–	–	99.8	–	–	–	–	–	–

Reference: ChEMBL document CHEMBL2331343 (Bioorg Med Chem, 2013)
